Here are results for 3 compounds from ChEMBL document CHEMBL5653631, “A Potent and Selective ULK1 Inhibitor Suppresses Autophagy and Sensitizes Cancer Cells to Nutrient Stress” (iScience, 2018).

Experiment [1] addresses Death-associated protein kinase 1 (Homo sapiens) (UniProt P53355). As to the kind of experiment: Inhibition of human recombinant DAPK1 at 15 nM in presence of ATP by radiometric assay relative to control.
The target of experiment [2] is Tyrosine-protein kinase JAK1 (Homo sapiens) (UniProt P23458). As to the kind of experiment: Inhibition of human recombinant JAK1 at 15 nM in presence of ATP by radiometric assay relative to control.
Sequence of Tyrosine-protein kinase JAK1 (Homo sapiens) (P23458 whole entry, the tested form may be a part): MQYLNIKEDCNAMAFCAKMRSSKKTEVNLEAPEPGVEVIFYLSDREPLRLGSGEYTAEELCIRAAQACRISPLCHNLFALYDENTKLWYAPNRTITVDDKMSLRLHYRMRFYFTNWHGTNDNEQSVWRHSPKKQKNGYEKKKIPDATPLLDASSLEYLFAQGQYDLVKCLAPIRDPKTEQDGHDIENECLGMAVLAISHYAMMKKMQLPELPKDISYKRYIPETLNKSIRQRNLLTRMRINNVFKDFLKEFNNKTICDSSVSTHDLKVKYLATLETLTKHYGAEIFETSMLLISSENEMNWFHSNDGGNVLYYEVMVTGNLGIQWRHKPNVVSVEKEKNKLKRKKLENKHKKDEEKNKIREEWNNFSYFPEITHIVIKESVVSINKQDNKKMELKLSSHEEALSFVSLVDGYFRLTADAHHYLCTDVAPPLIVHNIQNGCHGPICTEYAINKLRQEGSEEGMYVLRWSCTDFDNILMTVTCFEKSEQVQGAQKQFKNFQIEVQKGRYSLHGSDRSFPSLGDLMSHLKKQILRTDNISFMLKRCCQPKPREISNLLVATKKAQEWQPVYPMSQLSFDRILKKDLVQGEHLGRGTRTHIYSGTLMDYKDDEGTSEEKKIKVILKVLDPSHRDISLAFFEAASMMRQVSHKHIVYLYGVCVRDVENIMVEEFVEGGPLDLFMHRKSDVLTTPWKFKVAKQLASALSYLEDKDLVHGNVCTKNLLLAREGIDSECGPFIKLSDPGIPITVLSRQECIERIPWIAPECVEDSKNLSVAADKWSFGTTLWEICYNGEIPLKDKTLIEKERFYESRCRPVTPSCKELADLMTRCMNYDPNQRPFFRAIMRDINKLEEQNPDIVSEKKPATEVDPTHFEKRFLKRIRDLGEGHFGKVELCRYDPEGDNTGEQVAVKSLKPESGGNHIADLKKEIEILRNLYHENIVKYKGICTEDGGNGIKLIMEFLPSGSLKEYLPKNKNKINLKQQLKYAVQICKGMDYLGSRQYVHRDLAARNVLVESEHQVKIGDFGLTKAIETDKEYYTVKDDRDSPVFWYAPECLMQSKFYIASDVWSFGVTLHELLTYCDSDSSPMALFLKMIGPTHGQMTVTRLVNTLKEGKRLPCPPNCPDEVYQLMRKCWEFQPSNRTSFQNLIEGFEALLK
The target in experiment [3] is PAS domain-containing serine/threonine-protein kinase (Homo sapiens) (UniProt Q96RG2). Briefly: Inhibition of human recombinant PASK at 15 nM in presence of ATP by radiometric assay relative to control.
The target in experiment [4] is Protein kinase C theta type (Homo sapiens) (UniProt Q04759). Briefly: Inhibition of human recombinant PKCt at 15 nM in presence of ATP by radiometric assay relative to control.
Sequence of Protein kinase C theta type (Homo sapiens) (Q04759 whole entry, looked up): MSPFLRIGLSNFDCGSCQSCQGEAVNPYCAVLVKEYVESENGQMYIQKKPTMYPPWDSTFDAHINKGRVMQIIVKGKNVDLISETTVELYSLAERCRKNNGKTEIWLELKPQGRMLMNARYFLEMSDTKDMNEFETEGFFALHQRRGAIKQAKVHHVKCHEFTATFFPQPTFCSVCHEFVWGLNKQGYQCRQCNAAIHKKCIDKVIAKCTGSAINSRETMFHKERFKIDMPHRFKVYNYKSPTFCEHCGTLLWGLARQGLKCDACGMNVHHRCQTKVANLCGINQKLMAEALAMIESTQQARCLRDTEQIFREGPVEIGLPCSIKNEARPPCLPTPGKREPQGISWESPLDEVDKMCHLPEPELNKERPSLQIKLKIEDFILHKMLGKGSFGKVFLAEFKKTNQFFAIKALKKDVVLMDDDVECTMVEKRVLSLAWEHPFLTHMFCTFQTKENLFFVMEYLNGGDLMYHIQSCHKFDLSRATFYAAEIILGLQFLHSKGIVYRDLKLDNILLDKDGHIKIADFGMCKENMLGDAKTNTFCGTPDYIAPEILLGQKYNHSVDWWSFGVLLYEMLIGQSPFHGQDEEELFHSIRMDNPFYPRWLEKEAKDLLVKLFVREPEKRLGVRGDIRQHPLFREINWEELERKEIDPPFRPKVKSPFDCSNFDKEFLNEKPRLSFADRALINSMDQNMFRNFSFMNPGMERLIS
The target of experiment [5] is Serine/threonine-protein kinase PLK2 (Homo sapiens) (UniProt Q9NYY3). As to the kind of experiment: Inhibition of human recombinant PLK2 at 15 nM in presence of ATP by radiometric assay relative to control.
Experiment [6] has as its target LIM domain kinase 1 (Homo sapiens) (UniProt P53667). Briefly: Inhibition of human recombinant LIMK1 at 15 nM related to control ULK1.
For experiment [7], the target named is SRSF protein kinase 2 (Homo sapiens) (UniProt P78362). Briefly: Inhibition of human recombinant SRPK2 at 15 nM related to control ULK1.
Experiment [8] deals with 3-phosphoinositide-dependent protein kinase 1 (Homo sapiens) (UniProt O15530). As to the kind of experiment: Inhibition of human recombinant PDK1 at 15 nM related to control ULK1.
Sequence of 3-phosphoinositide-dependent protein kinase 1 (Homo sapiens) (O15530 whole entry, looked up): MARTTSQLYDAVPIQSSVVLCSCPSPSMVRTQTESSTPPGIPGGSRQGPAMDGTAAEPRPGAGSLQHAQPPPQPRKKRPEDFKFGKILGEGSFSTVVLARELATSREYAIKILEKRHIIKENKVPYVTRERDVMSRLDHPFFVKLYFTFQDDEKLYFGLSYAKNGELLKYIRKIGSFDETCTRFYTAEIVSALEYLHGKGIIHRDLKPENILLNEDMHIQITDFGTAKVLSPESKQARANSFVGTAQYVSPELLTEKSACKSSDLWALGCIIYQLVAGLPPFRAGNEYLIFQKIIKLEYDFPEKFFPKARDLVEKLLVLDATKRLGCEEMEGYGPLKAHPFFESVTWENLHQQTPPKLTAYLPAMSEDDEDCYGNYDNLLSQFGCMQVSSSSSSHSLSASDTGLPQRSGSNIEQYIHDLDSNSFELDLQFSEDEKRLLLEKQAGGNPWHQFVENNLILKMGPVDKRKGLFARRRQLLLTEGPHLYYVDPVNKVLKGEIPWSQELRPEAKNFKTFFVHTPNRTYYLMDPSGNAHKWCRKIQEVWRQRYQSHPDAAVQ
Experiment [9] deals with Tyrosine-protein kinase receptor UFO (Homo sapiens) (UniProt P30530). As to the kind of experiment: Inhibition of human recombinant AXL at 40 nM in presence of ATP by radiometric assay relative to control. In short, it runs like this:
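Panel of 327 recombinant human kinases, each assayed in vitro by radiometric activity assay in duplicate at a single inhibitor concentration per compound, chosen with reference to its ULK1 inhibition. Activity remaining was expressed as percent of vehicle control, and percent inhibition was calculated as 100 minus percent activity remaining.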

Experiment [10] has as its target Mitogen-activated protein kinase 10 (Homo sapiens) (UniProt P53779). Briefly: Inhibition of human recombinant JNK3 at 40 nM in presence of ATP by radiometric assay relative to control.
The target of experiment [11] is Serine/threonine-protein kinase PLK3 (Homo sapiens) (UniProt Q9H4B4). As to the kind of experiment: Inhibition of human recombinant PLK3 at 40 nM in presence of ATP by radiometric assay relative to control.
The target of experiment [12] is Epidermal growth factor receptor (Homo sapiens) (UniProt P00533). Briefly: Inhibition of human recombinant EGFR at 40 nM related to control ULK1.
The target in experiment [13] is Serine/threonine-protein kinase pim-1 (Homo sapiens) (UniProt P11309). Briefly: Inhibition of human recombinant PIM1 at 40 nM related to control ULK1.
Sequence of Serine/threonine-protein kinase pim-1 (Homo sapiens) (P11309 whole entry, looked up): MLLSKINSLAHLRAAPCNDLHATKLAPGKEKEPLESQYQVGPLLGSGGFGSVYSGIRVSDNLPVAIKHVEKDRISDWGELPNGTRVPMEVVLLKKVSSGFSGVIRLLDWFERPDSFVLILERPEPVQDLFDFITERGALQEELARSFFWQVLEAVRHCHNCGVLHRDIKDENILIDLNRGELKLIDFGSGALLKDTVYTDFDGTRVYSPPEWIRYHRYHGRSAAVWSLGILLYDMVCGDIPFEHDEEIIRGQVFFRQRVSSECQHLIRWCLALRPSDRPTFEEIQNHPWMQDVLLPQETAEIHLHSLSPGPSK
In experiment [14] the target is Proto-oncogene tyrosine-protein kinase receptor Ret (Homo sapiens) (UniProt P07949). Briefly: Inhibition of human recombinant RET at 40 nM related to control ULK1.
Sequence of Proto-oncogene tyrosine-protein kinase receptor Ret (Homo sapiens) (P07949 whole entry): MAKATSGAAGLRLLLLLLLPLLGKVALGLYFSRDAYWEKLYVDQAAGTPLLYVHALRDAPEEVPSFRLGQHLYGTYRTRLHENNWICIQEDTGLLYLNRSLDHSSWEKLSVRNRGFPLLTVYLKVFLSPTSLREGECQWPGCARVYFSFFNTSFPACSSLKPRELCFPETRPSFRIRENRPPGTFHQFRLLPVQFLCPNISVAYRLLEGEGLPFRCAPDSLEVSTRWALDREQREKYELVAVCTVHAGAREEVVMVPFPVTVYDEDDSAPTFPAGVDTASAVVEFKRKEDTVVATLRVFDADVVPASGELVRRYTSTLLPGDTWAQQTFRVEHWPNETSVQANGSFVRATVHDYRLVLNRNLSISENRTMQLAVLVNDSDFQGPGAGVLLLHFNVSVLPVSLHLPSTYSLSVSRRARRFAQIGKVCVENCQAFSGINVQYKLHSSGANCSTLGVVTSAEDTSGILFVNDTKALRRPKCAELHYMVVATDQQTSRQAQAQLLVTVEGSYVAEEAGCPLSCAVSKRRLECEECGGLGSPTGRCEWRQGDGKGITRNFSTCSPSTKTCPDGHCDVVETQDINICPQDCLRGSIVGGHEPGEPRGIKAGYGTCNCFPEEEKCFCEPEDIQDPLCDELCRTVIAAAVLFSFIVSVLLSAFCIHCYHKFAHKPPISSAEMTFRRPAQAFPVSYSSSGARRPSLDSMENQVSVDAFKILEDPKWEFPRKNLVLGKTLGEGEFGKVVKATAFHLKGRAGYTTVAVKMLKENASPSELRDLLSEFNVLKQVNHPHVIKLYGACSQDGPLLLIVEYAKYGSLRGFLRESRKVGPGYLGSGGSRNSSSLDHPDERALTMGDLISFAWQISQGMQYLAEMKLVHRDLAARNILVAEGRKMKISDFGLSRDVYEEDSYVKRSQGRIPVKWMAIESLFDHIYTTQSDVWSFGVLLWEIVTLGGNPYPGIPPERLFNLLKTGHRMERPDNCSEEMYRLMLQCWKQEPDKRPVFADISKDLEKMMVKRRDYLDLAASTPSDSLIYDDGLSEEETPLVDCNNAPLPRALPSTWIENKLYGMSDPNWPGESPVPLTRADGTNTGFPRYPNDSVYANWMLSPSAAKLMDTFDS
Experiment [15] deals with Cyclin-dependent kinase 9 (Homo sapiens) (UniProt P50750). As to the kind of experiment: Inhibition of human recombinant CDK9 at 500 nM in presence of ATP by radiometric assay relative to control.
Sequence of Cyclin-dependent kinase 9 (Homo sapiens) (P50750 whole entry): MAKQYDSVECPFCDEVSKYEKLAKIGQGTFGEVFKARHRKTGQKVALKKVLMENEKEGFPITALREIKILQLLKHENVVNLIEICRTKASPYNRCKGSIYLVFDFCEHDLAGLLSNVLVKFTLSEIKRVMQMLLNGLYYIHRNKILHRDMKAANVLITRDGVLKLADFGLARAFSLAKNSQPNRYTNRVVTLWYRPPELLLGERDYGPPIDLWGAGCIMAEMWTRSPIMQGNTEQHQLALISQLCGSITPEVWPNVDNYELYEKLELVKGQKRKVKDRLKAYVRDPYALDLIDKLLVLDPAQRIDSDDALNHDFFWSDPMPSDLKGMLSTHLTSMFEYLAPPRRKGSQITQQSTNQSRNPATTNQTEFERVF
Experiment [16] deals with Tau-tubulin kinase 2 (Homo sapiens) (UniProt Q6IQ55). As to the kind of experiment: Inhibition of human recombinant TTBK2 at 500 nM in presence of ATP by radiometric assay relative to control.
Experiment [17] addresses Casein kinase II subunit alpha (Homo sapiens) (UniProt P68400). As to the kind of experiment: Inhibition of human recombinant CK2a1 at 500 nM related to control ULK1.
Experiment [18] has as its target Ribosomal protein S6 kinase alpha-5 (Homo sapiens) (UniProt O75582). As to the kind of experiment: Inhibition of human recombinant MSK1 at 500 nM related to control ULK1.
Experiment [19] deals with Protein kinase C delta type (Homo sapiens) (UniProt Q05655). As to the kind of experiment: Inhibition of human recombinant PKCd at 500 nM related to control ULK1.
Experiment [20] has as its target Non-receptor tyrosine-protein kinase TYK2 (Homo sapiens) (UniProt P29597). As to the kind of experiment: Inhibition of human recombinant TYK2 at 500 nM related to control ULK1.
Experiment [21] has as its target Mitogen-activated protein kinase kinase kinase 20 (Homo sapiens) (UniProt Q9NYL2). As to the kind of experiment: Inhibition of human recombinant ZAK at 500 nM related to control ULK1.
Experiment [22] deals with 3-phosphoinositide-dependent protein kinase 1 (Homo sapiens) (UniProt O15530). As to the kind of experiment: Inhibition of human recombinant PDK1 at 500 nM related to control ULK1.
The target is the same in experiment [23]. Briefly: Inhibition of human recombinant PDK1 at 500 nM in presence of ATP by radiometric assay relative to control.

Sequence of LIM domain kinase 1 (Homo sapiens) (P53667 whole entry, looked up, the tested form may be a part): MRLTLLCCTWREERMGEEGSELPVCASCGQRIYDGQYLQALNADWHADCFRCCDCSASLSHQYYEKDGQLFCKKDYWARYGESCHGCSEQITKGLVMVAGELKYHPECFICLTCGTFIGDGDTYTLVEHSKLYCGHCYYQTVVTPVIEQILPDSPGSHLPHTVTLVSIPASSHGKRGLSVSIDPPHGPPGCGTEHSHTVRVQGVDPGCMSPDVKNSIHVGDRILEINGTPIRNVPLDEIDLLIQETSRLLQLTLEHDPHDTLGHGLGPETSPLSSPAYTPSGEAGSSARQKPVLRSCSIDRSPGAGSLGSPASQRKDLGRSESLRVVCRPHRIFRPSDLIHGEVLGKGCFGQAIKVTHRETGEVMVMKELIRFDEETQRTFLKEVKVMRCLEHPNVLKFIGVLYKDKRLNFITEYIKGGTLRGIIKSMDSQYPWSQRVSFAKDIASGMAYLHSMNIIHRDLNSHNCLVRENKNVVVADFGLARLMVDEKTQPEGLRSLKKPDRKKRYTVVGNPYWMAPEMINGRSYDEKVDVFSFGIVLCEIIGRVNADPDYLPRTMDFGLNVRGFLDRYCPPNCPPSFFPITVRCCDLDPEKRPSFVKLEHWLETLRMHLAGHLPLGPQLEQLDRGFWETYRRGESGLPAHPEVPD

What is called inhibition is the percentage by which the read-out fell short of the control. As for `CC(C)[C@H](NC(=O)c1cc(-c2cnn3cc(-c4ccc(OCCN5CCCCC5)cc4)cnc23)cs1)C(F)(F)F`, the inhibition in [1] was determined as 4%; in experiment [2] it was 0%; in experiment [3], 0%; in experiment [4], 0%; in experiment [5], 4%. Further, the fold change (FC) in experiment [6] amounted to 0.64; in experiment [7], 0; in experiment [8], 0.07.
Turning to `O=C(N[C@@H](C1CC1)C(F)(F)F)c1cc(-c2cnn3cc(-c4ccc(F)cc4)cnc23)cs1`, the values for the inhibition in [9], in [10] and in experiment [11] were 5%, 0% and 0%, respectively. The figures for the fold change (FC) in experiment [12], in experiment [13] and in experiment [14] were 0, 0.07 and 0, respectively.
Regarding `CNC(=O)c1ccccc1Oc1nc(Nc2cc(OC)c(OC)c(OC)c2)ncc1Br`, the inhibition in [15] was 3%; in experiment [16], 6%; in [23], 4%. Moreover, the fold change (FC) in [17] turned out to be 0.19; in [18], 0.15; in experiment [19] it was 0.04; in experiment [20], 1.05; in [21], 0.01; in [22], 0.05.
